Here are results for 11 compounds from ChEMBL document CHEMBL2385029, “Cytotoxic activities of substituted 3-(3,4,5-trimethoxybenzylidene)-1,3-dihydroindol-2-ones and studies on their mechanisms of action” (Eur J Med Chem, 2013).

Calls of active or inactive are those of the source. No cut-off for these calls is given here.

The nature of assay [1]: Cytotoxicity against human breast cancer cells after 48 hrs. The class given is functional. To be noted: Cancer cell lines. A digest of the protocol: (§1)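 NCI 60-cell panel, values averaged per subpanel. Compounds were dissolved in DMSO and first screened at a single 10⁻⁵ M dose. Active ones then went to five concentrations at ten-fold dilutions, top 10⁻⁴ M (10⁻³ M for some), with 48 h exposure.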

A short description of assay [2]: Inhibition of bovine brain tubulin assembly after 20 mins.
Assay [3] can be described thus: Cytotoxicity against human leukemia cells after 48 hrs. Type of assay: functional. To be noted: Leukemia cell; for CC50: read-out: LC50 (the source's name).
A short description of assay [4]: Cytotoxicity against human colon cancer cells after 48 hrs. To be noted: Cancer cell lines. Type of assay: functional. A digest of the protocol:
as §1

A short description of assay [5]: Cytotoxicity against human NSCLC cells after 48 hrs. The class given is functional. To be noted: for CC50: read-out: LC50 (the source's name). The procedure, abridged: as §1
Assay [6] is described as follows: Cytotoxicity against human CNS cancer cells after 48 hrs. Type of assay: functional. As to conditions: Cancer cell lines. The procedure, abridged: as §1
Assay [7] in a line: Cytotoxicity against human melanoma cells after 48 hrs. Type of assay: functional. As to conditions: Melanoma cell; for CC50: read-out: LC50 (the source's name).
Assay [8] can be described thus: Cytotoxicity against human renal cancer cells after 48 hrs. The class given is functional. To be noted: Cancer cell lines.
The nature of assay [9]: Cytotoxicity against human ovarian cancer cells after 48 hrs. Type of assay: functional. As to conditions: Cancer cell lines; for CC50: read-out: LC50 (the source's name). The procedure, abridged:
as §1

Assay [10] in a line: Cytotoxicity against human prostate cancer cells after 48 hrs. Type of assay: functional. To be noted: Cancer cell lines; for CC50: read-out: LC50 (the source's name). The procedure, abridged:
as §1

The test system of assay [11] is B1647. The assay can be described thus: Cytotoxicity against human B1647 cells at 5 to 10 uM after 24 hrs by MTT assay. The class given is functional, cell-based. The procedure, abridged: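 B1647 human AML cells grown in IMDM with 5% human serum (37 °C, 5% CO2); 10⁶ cells per well in 1 mL exposed to 5 or 10 µM compound (DMSO) for 24 h. MTT 0.5 mg/mL added for 4 h at 37 °C, formazan dissolved overnight in 10% SDS/0.01 M HCl, A570 read. Four independent experiments.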
For orientation: Tetrazolium assays rely on reduction of a dye to a coloured formazan, in cell work by metabolically active cells.

For `COc1ccc2c(c1)/C(=C\c1cc(OC)c(OC)c(OC)c1)C(=O)N2C`, the GI50 (usually the concentration at which growth is held to half of that of the control) is 2.7 µM in assay [1]; 1.4 µM in [3]; 2.6 µM in assay [4]; 3.7 µM in assay [5]; 2.4 µM in assay [6]; 3.1 µM in assay [7]. Also, the figures for the GI50 in assay [8], in assay [9] and in assay [10] were 3.2 µM, 3.5 µM and 2.6 µM, respectively. Further, the IC50 (usually the point on the concentration scale where inhibition reaches its midpoint) in assay [2] is greater than 20 µM. In addition, the CC50 in [3] came out at 87.1 µM; in [5], 83.2 µM; in [7] it was 85.1 µM. The LC50 (usually the concentration lethal to half of the exposed cells or organisms) in assay [4] turned out to be 63.1 µM. For the same compound, the TGI – broadly, the concentration at which net growth stops – is 16.6 µM in [4], 46.8 µM in assay [5], 14.1 µM in [6] and 28.2 µM in assay [9].
In the case of `CC[C@]1(O)C[C@H]2CN(CCc3c([nH]c4ccccc34)[C@@](C(=O)OC)(c3cc4c(cc3OC)N(C=O)[C@H]3[C@@](O)(C(=O)OC)[C@H](OC(C)=O)[C@]5(CC)C=CCN6CC[C@]43[C@@H]65)C2)C1` [VINCRISTINE], the results for the CC50 in assay [3], in [9] and in [10] were 631 µM, 316 µM and 316 µM, respectively.
Take `COc1ccc(CN2C(=O)/C(=C/c3cc(OC)c(OC)c(OC)c3)c3cc(OC)ccc32)cc1`: the GI50 was 2.6 µM in assay [1]; 2.7 µM in [3]; 1.9 µM in assay [4]; 2.3 µM in [5]; 2.2 µM in assay [6]; 2.1 µM in assay [7]. Further, the results for the 50% growth inhibitory concentration (GI50) in [8], in [9] and in assay [10] were 2.4 µM, 2.4 µM and 3.2 µM, respectively. Besides, the LC50 in assay [1] came out at 79.4 µM; in [4], 7.9 µM; in assay [6] it was 33.9 µM; in [8], 28.8 µM. For the same compound, the TGI in [1] was 13.8 µM; in [3] it was 27.5 µM; in assay [5] it was 11.2 µM; in assay [10], 14.1 µM. In [2], this compound came in with an IC50 greater than 20 µM. The CC50 in assay [5] stood at 33.1 µM; in assay [7], 23.4 µM; in assay [9], 50.1 µM; in assay [10], 83.2 µM.
On to `COc1cc(/C=C2\C(=O)Nc3ccc(N(C)C)cc32)cc(OC)c1OC`, for which the GI50 in assay [1] was determined as 2.1 µM; in assay [3], 1.1 µM; in assay [4], 2.4 µM; in [5], 4.2 µM; in [6] it was 2.9 µM; in assay [7], 3.5 µM. The concentration for 50% growth inhibition (GI50) in [8] came out at 3.8 µM; in assay [9], 3.2 µM; in assay [10], 2.5 µM. Also, the TGI in [1] was found to be 37.1 µM; in assay [4] it was 34.7 µM; in assay [5], 41.7 µM; in [6] it was 25.1 µM; in [7], 42.7 µM; in assay [10] it was 43.6 µM. In addition, the IC50 in assay [2] was greater than 20 µM. Also, the CC50 in [3] and in [9] was 81.3 µM each time. Further, the 50% lethal concentration (LC50) in assay [4] was determined as 81.3 µM; in assay [6], 81.3 µM; in assay [8] it was 83.2 µM. Further, the result in [11] was Active.
Take `COc1cc(/C=C2\C(=O)Nc3cc(Cl)ccc32)cc(OC)c1OC`: the GI50 in assay [1] was determined as 0.8 µM; in assay [3], 0.5 µM; in assay [4], 0.8 µM; in [5], 2 µM; in [6], 1.6 µM; in [7] it was 1.9 µM. Further, the figures for the GI50 in [8], in [9] and in [10] were 1.6 µM, 1.9 µM and 1.5 µM, respectively. Besides, the LC50 in assay [1] was found to be 31.6 µM; in assay [4], 22.9 µM; in [6], 18.6 µM; in [8], 14.1 µM. The compound further displayed an IC50 in assay [2] of 15 µM. Moreover, the CC50 in [3] was determined as 56.2 µM; in assay [5], 29.5 µM; in assay [7] it was 19 µM; in [9], 17.4 µM; in assay [10], 17 µM.
Regarding `COc1cc(/C=C2/C(=O)N(C)c3ccc(O)cc32)cc(OC)c1OC`, the GI50 in assay [1] came to 3.2 µM; in assay [3], 2.2 µM; in [4] it was 4.3 µM; in [5], 6.3 µM; in [6], 4.3 µM; in [7], 4.9 µM. For the same compound, the concentration for 50% growth inhibition (GI50) stood at 5.7 µM in assay [8], 5.5 µM in assay [9] and 2.8 µM in assay [10]. The LC50 in assay [1] came out at 61.7 µM; in assay [4], 47.9 µM; in assay [6] it was 53.7 µM; in assay [8], 70.8 µM. The TGI in assay [1] turned out to be 15.1 µM; in assay [4], 18.2 µM; in [5], 24.6 µM; in assay [7], 16.2 µM; in [8], 22.4 µM; in assay [9], 26.3 µM. Also, in assay [2], the IC50 was greater than 20 µM. In addition, the CC50 amounted to 81.3 µM in assay [3]; 77.6 µM in assay [5]; 43.6 µM in [7]; 79.4 µM in [9]; 22.9 µM in assay [10].
Turning to `COc1ccc(CN2C(=O)/C(=C\c3cc(OC)c(OC)c(OC)c3)c3ccccc32)cc1`, the GI50 in assay [1] is 2.3 µM; in assay [3] it was 2.2 µM; in assay [4], 1.8 µM; in [5], 2 µM; in assay [6], 2.5 µM; in [7] it was 1.7 µM. Further, the GI50 in [8] came out at 2 µM; in assay [9] it was 2.6 µM; in assay [10], 2.7 µM. The LC50 was 93.3 µM in [1], 8.3 µM in assay [4], 26.3 µM in assay [6] and 45.7 µM in assay [8]. Further, the TGI was found to be 17.4 µM in assay [1]; 27.5 µM in assay [3]; 10.5 µM in [6]; 21.4 µM in [9]; 26.3 µM in assay [10]. Besides, the concentration for half-maximal inhibition (IC50) in assay [2] is greater than 20 µM. Besides, the CC50 amounted to 38.9 µM in assay [5], 19.5 µM in [7] and 67.6 µM in assay [9].
With `COc1cc(/C=C2\C(=O)Nc3c(Cl)ccc(Cl)c32)cc(OC)c1OC`, the outcome in assay [11] was Active.
In the case of `COc1cc(/C=C2\C(=O)N(C)c3ccc(Cl)cc32)cc(OC)c1OC`, the GI50 came out at 3.7 µM in assay [1]; 2.3 µM in assay [3]; 4 µM in assay [4]; 7.4 µM in assay [5]; 4.3 µM in [6]; 5 µM in assay [7]. Besides, the results for the GI50 in [8], in [9] and in [10] were 4.7 µM, 5.9 µM and 3.2 µM, respectively. Moreover, the TGI in assay [1] is 17.4 µM; in assay [3], 14.4 µM; in [4], 18.2 µM; in assay [5], 28.2 µM; in assay [6], 24.5 µM; in [9], 36.3 µM. Moreover, the TGI in assay [10] worked out at 11.2 µM. For the same compound, in assay [2], the IC50 was greater than 20 µM. Further, the CC50 in assay [3] was 67.6 µM; in assay [5] it was 85.1 µM; in assay [7] it was 69.2 µM; in assay [9], 93.3 µM. For the same compound, the LC50 in assay [4] worked out at 67.6 µM; in assay [6], 81.3 µM; in assay [8], 85.1 µM.
Turning to `COc1ccc(OC)c2c1NC(=O)/C2=C\c1cc(OC)c(OC)c(OC)c1`, the GI50 in assay [1] was 2.2 µM; in [3], 2.6 µM; in assay [4], 4 µM; in assay [5], 7.1 µM; in [6], 5.5 µM; in [7], 5.2 µM. Besides, the GI50 was 4.5 µM in [8], 4.6 µM in assay [9] and 4.3 µM in assay [10]. Further, the LC50 amounted to 64.6 µM in assay [1], 41.7 µM in assay [4], 54.9 µM in assay [6] and 54.9 µM in assay [8]. This compound gave an IC50 in [2] greater than 20 µM. For the same compound, the TGI in [3] amounted to 14.1 µM; in assay [4] it was 15.5 µM; in [5], 25.1 µM; in assay [6], 20.4 µM; in assay [7], 18.6 µM; in [8] it was 18.6 µM. Further, the figures for the TGI in assay [9] and in assay [10] were 23.4 µM and 22.9 µM, respectively. In addition, the CC50 was 79.4 µM in assay [3]; 74.1 µM in [5]; 44.7 µM in [7]; 77.6 µM in assay [9]; 58.9 µM in assay [10].
With `COc1cc(/C=C2\C(=O)Nc3cc(OC(F)(F)F)ccc32)cc(OC)c1OC`, the GI50 in [1] is 2.1 µM; in [3] it was 2.3 µM; in assay [4], 2.8 µM; in [5], 2.9 µM; in assay [6], 2.6 µM; in assay [7], 2.6 µM. Also, the GI50 in assay [8] was determined as 3.3 µM; in assay [9] it was 2.9 µM; in [10], 4.6 µM. For the same compound, the 50% lethal concentration (LC50) in [1] is 60.3 µM; in assay [4] it was 37.1 µM; in assay [6], 33.9 µM; in assay [8] it was 34.7 µM. Besides, the IC50 in assay [2] was greater than 20 µM. Moreover, the concentration for total growth inhibition (TGI) amounted to 27.5 µM in assay [3]; 10.2 µM in assay [4]; 14.1 µM in assay [5]; 10.7 µM in assay [7]; 12.6 µM in assay [8]; 11.2 µM in [9]. The TGI in assay [10] worked out at 29.5 µM. Moreover, the CC50 is 51.3 µM in assay [5], 44.7 µM in assay [7], 49 µM in assay [9] and 83.2 µM in [10].
